From ChEMBL document CHEMBL1139331, “Molecular modelling studies, synthesis and biological activity of a series of novel bisnaphthalimides and their development as new DNA topoisomerase II inhibitors” (Bioorg Med Chem, 2009)
Active and inactive are the calls of the source. No cut-off for these calls is given here.

Columns and labels:
[1] = tested on: HT-29; assay: Cytotoxicity against human HT-29 cells after 72 hrs by MTT assay; format: functional, cell-based; details: HT-29, 72 h
Method in brief: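 HT-29 cells, grown in DMEM with 2 mM L-glutamine, 10% heat-inactivated FBS and 1% penicillin/streptomycin at 37 °C, seeded at 1 × 10⁵ cells/ml and exposed 72 h to a range of compound concentrations in DMSO. Cells were then given MTT 3 h, formazan dissolved in SDS/formamide lysis buffer pH 4.7, and absorbance read at 620 nm. Values are % of untreated control; IC50 is from ≥3 experiments.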

[2] = tested on: HT-29; assay: Blockade of cell cycle progression in human HT-29 cells; format: functional, cell-based
[3] = target: DNA topoisomerase 2-alpha (Homo sapiens) (UniProt P11388); assay: Inhibition of human recombinant topoisomerase 2alpha-mediated pBR322 DNA cleavage after 30 mins
Sequence of DNA topoisomerase 2-alpha (Homo sapiens) (P11388 whole entry): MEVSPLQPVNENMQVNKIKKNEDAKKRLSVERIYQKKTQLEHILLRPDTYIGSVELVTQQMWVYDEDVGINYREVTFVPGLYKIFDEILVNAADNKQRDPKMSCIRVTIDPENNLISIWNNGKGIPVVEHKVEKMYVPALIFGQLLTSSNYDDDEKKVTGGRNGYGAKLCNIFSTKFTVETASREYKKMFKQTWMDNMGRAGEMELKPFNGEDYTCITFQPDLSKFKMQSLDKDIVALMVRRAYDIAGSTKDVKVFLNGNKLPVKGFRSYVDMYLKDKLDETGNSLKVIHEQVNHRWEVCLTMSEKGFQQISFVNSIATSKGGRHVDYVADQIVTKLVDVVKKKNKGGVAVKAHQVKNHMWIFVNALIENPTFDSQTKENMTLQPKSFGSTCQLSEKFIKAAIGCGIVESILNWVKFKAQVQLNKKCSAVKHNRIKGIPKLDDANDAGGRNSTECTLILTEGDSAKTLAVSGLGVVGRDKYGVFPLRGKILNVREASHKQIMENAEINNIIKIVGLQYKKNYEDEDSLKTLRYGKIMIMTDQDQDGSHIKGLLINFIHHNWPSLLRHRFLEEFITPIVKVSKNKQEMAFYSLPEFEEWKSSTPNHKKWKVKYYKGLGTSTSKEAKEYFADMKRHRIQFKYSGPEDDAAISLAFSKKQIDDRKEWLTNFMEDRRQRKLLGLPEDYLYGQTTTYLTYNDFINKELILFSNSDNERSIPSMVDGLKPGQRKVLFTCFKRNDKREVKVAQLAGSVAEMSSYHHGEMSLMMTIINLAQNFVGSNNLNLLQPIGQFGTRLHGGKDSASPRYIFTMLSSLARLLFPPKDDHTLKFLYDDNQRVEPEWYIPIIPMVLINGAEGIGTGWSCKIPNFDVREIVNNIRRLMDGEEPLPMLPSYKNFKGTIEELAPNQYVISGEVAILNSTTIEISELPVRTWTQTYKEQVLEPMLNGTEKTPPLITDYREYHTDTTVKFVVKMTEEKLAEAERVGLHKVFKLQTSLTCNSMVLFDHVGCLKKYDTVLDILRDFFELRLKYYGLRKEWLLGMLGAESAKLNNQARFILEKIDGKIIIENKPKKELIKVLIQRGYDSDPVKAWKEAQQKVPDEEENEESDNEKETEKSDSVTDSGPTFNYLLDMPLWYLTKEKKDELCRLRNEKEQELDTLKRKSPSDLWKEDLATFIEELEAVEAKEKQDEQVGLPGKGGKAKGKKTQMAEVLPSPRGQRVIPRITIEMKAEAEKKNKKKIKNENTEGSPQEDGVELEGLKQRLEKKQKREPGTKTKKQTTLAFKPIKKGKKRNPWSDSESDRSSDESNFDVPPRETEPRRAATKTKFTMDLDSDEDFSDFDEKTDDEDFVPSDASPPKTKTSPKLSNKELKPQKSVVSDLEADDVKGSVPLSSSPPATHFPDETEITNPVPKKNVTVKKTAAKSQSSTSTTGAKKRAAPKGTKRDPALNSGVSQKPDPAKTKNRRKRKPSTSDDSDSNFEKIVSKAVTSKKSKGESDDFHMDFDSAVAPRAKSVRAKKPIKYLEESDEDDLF

[4] = tested on: HT-29; assay: Induction of apoptosis in human HT-29 cells assessed as hypodiploid DNA content at 0.1 uM after 48 hrs using propidium iodide staining by flow cytometry; format: functional
Method in brief: (§1)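 Cultured HT-29 cells were plated at 5 × 10⁵ per 6-cm dish the day before treatment, then exposed 48 h to 0.1–5 μM. Cells were washed in PBS and taken up in 0.1% sodium citrate, 0.1% Triton X-100 and 50 μg/ml PI for 30 min at 4 °C in the dark. Nuclei were run by flow cytometry with debris gated out by forward scatter, and % hypodiploid nuclei counted. Three experiments in triplicate.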

[5] = tested on: HT-29; assay: Induction of apoptosis in human HT-29 cells after 48 hrs assessed as hypodiploid DNA content using propidium iodide staining by flow cytometry; format: functional, cell-based; method in brief: as §1
[6] = tested on: HT-29; assay: Induction of apoptosis in human HT-29 cells after 48 hrs using propidium iodide staining by flow cytometry in presence of Z-VAD-FMK; format: functional, cell-based
Method in brief: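 HT-29 cells were pretreated with the general caspase inhibitor Z-VAD-FMK at 50 μM for 30 min before compound was added, then incubated 48 h. Nuclei were stained with PI in 0.1% citrate/0.1% Triton X-100 for 30 min at 4 °C in the dark. Hypodiploid % was scored by flow cytometry. Three experiments in triplicate; Bonferroni test.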

[7] = tested on: HT-29; assay: Induction of apoptosis in human HT-29 cells assessed as hypodiploid DNA content at 0.5 uM after 48 hrs using propidium iodide staining by flow cytometry; format: functional, cell-based; method in brief: as §1
[8] = target: DNA topoisomerase 2-alpha (Homo sapiens) (UniProt P11388); assay: Inhibition of human recombinant topoisomerase 2alpha-mediated pBR322 DNA cleavage at 10 uM after 30 mins

## O=C1c2cccc3cccc(c23)C(=O)N1CCCCNCCNCCCNCCNCCCCN1C(=O)c2cccc3cccc(c23)C1=O
[1]
  IC50: 6100 nM

## O=C1c2cccc3cc([N+](=O)[O-])cc(c23)C(=O)N1CCN1CCN(CCN2C(=O)c3cccc4cc([N+](=O)[O-])cc(c34)C2=O)CC1
[1]
  IC50: 2100 nM
[2]
  Activity: inactive

## O=C1c2cccc3cccc(c23)C(=O)N1CCNCCCNCCN1C(=O)c2cccc3cccc(c23)C1=O [ELINAFIDE]
[1]
  IC50: 38 nM

## C[C@@H]1CN(CCN2C(=O)c3cccc4cc([N+](=O)[O-])cc(c34)C2=O)C[C@H](C)N1CCN1C(=O)c2cccc3cc([N+](=O)[O-])cc(c23)C1=O
[1]
  IC50: 6100 nM
[2]
  Activity: inactive

## O=C1c2cccc3cc([N+](=O)[O-])cc(c23)C(=O)N1CCN1CC2CCC(C1)N2CCN1C(=O)c2cccc3cc([N+](=O)[O-])cc(c23)C1=O
[1]
  IC50: 7300 nM
[2]
  Activity: inactive

## O=C1c2cccc3cc([N+](=O)[O-])cc(c23)C(=O)N1CCNCCNCCN1C(=O)c2cccc3cc([N+](=O)[O-])cc(c23)C1=O
[3]
  Activity: inactive
[1]
  IC50: 200 nM
[2]
  Activity: inactive

## O=C1c2cccc3cc([N+](=O)[O-])cc(c23)C(=O)N1CCCNCCNCCCN1C(=O)c2cccc3cc([N+](=O)[O-])cc(c23)C1=O
[4]
  Activity: 40%
[5]
  Activity: Dose-dependent effect
[3]
  Activity: inactive
[1]
  IC50: 501 nM
[6]
  Activity: inactive
[2]
  Activity: inactive

## O=C1c2cccc3cc([N+](=O)[O-])cc(c23)C(=O)N1CCCNC1CC1NCCCN1C(=O)c2cccc3cc([N+](=O)[O-])cc(c23)C1=O (stereo not given)
[7]
  Activity: Active
[5]
  Activity: Dose-dependent effect
[3]
  Activity: inactive
[1]
  IC50: 3300 nM
[6]
  Activity: inactive
[2]
  Activity: inactive

## O=C1c2cccc3cc([N+](=O)[O-])cc(c23)C(=O)N1CCCCNCCNCCCNCCNCCCCN1C(=O)c2cccc3cc([N+](=O)[O-])cc(c23)C1=O
[8]
  Activity: Active
[1]
  IC50: 160 nM
